# Results of several laboratories.
# Protocols differ between the studies behind these lines.
# Organism: Mycolicibacterium smegmatis
# Read-out: microbial growth
Structure (SMILES),method,strain,time,MIC
NNC(=O)c1ccncc1,broth dilution,ATCC607,,> 200 µg/mL
CN[C@@H]1[C@@H](O)[C@@H](O[C@@H]2[C@@H](O)[C@H](O[C@H]3O[C@H]([C@@H](C)O)[C@@H](O)[C@H](O)[C@H]3N)[C@@H](N)C[C@H]2N)OC[C@]1(C)O,broth dilution,,72 h,8 µg/mL
C[C@@H]([C@H](N)C(=O)N[C@H](C(=O)O)[C@H]1O[C@@H](n2ccc(=O)[nH]c2=O)[C@H](O)[C@@H]1O)[C@H](O)c1ccc(O)cn1,resazurin,ATCC607,72 h,> 50 µg/mL
CC(C)=CCC/C(C)=C/CNC(=O)COC1C2CC3CC(C2)CC1C3 (stereo not shown),,,,6.2 µg/mL
CNC(=O)c1cc(Oc2ccc(NC(=O)Nc3ccc(Cl)c(C(F)(F)F)c3)cc2)ccn1,,MC2155,,50 µM
CN[C@H](CC(C)C)C(=O)N[C@H]1C(=O)N[C@@H](CC(N)=O)C(=O)N[C@H]2C(=O)N[C@H]3C(=O)N[C@H](C(=O)N[C@H](C(=O)O)c4cc(O)cc(O)c4-c4cc3ccc4O)[C@H](O)c3ccc(c(Cl)c3)Oc3cc2cc(c3O[C@@H]2O[C@H](CO)[C@@H](O)[C@H](O)[C@H]2O[C@H]2C[C@](C)(N)[C@H](O)[C@H](C)O2)Oc2ccc(cc2Cl)[C@H]1O,resazurin,ATCC607,72 h,3.12 µg/mL
NNC(=O)c1ccncc1,,,,1 µg/mL
O=C(Nc1ncc([N+](=O)[O-])s1)c1ccccn1,agar dilution,MC^2155,,100 µM
Cc1ccc(-c2nc3ccc(C)cn3c2CC(=O)N(C)C)cc1,broth dilution,,,> 50 µM
CO[C@H]1/C=C/O[C@@]2(C)Oc3c(C)c(O)c4c(O)c(c(/C=N/N5CCN(C)CC5)c(O)c4c3C2=O)NC(=O)/C(C)=C\C=C\[C@H](C)[C@H](O)[C@@H](C)[C@@H](O)[C@@H](C)[C@H](OC(C)=O)[C@@H]1C,,,,2 µg/mL
CO[C@H]1/C=C/O[C@@]2(C)Oc3c(C)c(O)c4c(O)c(c(/C=N/N5CCN(C)CC5)c(O)c4c3C2=O)NC(=O)/C(C)=C\C=C\[C@H](C)[C@H](O)[C@@H](C)[C@@H](O)[C@@H](C)[C@H](OC(C)=O)[C@@H]1C,resazurin,ATCC607,72 h,1.58 µg/mL
CO[C@H]1/C=C/O[C@@]2(C)Oc3c(C)c(O)c4c(O)c(c(/C=N/N5CCN(C)CC5)c(O)c4c3C2=O)NC(=O)/C(C)=C\C=C\[C@H](C)[C@H](O)[C@@H](C)[C@@H](O)[C@@H](C)[C@H](OC(C)=O)[C@@H]1C,agar dilution,,,> 25 µg/mL
CC(C)=CCC/C(C)=C/CNCCCOC1C2CC3CC(C2)CC1C3 (stereo not shown),,,,6.2 µg/mL
CN[C@H](CC(C)C)C(=O)N[C@H]1C(=O)N[C@@H](CC(N)=O)C(=O)N[C@H]2C(=O)N[C@H]3C(=O)N[C@H](C(=O)N[C@H](C(=O)O)c4cc(O)cc(O)c4-c4cc3ccc4O)[C@H](O)c3ccc(c(Cl)c3)Oc3cc2cc(c3O[C@@H]2O[C@H](CO)[C@@H](O)[C@H](O)[C@H]2O[C@H]2C[C@](C)(N)[C@H](O)[C@H](C)O2)Oc2ccc(cc2Cl)[C@H]1O,resazurin,MC^2155,24 h,0.78 µg/mL
COC1C(O)C(n2ccc(=O)[nH]c2=O)OC1C(OC1OC(C(=O)NC2CCCCNC2=O)=CC(O)C1O)C(N)=O (stereo not shown),broth dilution,ATCC607,,6.5 µg/mL
CC(C)=CCC/C(C)=C/CNCCNC1C2CC3CC(C2)CC1C3 (stereo not shown),,,,3.1 µg/mL
Nc1ccc(C(=O)O)c(O)c1,broth dilution,MC^2155,,1.25 µg/mL
CCC(C)(C)C(=O)Oc1ccccc1C(=O)Nc1ncc([N+](=O)[O-])s1,agar dilution,MC^2155,,> 25 µM
CC(C)=CCC/C(C)=C/CNCCOC(C)(C)C,,,,50 µg/mL
